For data set [1], the system named is microRNA 21. As to the kind of experiment: Inhibition of miR-21 RNA (unknown origin) in HeLa cells harboring luciferase gene assessed as increase in luminescence at 10 uM after 48 hrs by Bright-glo luciferase assay relative to DMSO. It counts as cell-based. The essentials: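 HeLa-miR21-Luc stable reporter cells treated at 10 µM for 48 h. Luminescence normalized to cell viability and expressed as fold change over DMSO control. Mean ± SD of at least three independent experiments.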

Data set [2] deals with microRNA 21. As to the kind of experiment: Inhibition of miR-21 RNA (unknown origin) in HeLa cells harboring luciferase gene after 48 hrs by Bright-glo luciferase assay. In kind it is cell-based. The essentials:
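HeLa-miR21-Luc stable reporter cells treated across a concentration range, then Bright-Glo assay. Luciferase signal normalized first to cell viability, then to DMSO. Three independent experiments; EC50 from nonlinear regression fit.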

Data set [3] has as its system HeLa. In words: Effect on non-miRNA pathway in human HeLa cells harboring psi-check empty vector assessed as increase in luminescence at 10 uM after 48 hrs by dual luciferase assay relative to control. It counts as functional. The essentials:
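HeLa cells transfected with psiCHECK-empty reporter (sequence not targeted by any known miRNA), then treated at 10 µM for 48 h. Dual luciferase assay; firefly signal normalized to Renilla, then to DMSO. Three independent experiments, mean ± SD; unpaired t-test.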

Data set [4] addresses Luciferin 4-monooxygenase (Photinus pyralis) (UniProt P08659). In words: Inhibition of recombinant firefly luciferase activity assessed as reduction in luminescence at 10 uM by Bright-glo luciferase assay relative to control.
In data set [5] the test system is microRNA 122. In words: Inhibition of miR-122 RNA (unknown origin) in HuH7 cells harboring luciferase gene assessed as reduction in luminescence at 10 uM after 48 hrs by dual luciferase assay relative to control. In kind it is cell-based. In a few lines: (§1)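 Huh7-miR122 stable reporter cells treated at 10 µM for 48 h; known miR-122 inhibitor as positive control. Dual luciferase assay; Renilla signal normalized to firefly, then to DMSO. Three independent experiments, mean ± SD; unpaired t-test.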

The test system of data set [6] is microRNA 21. In words: Binding affinity to pre-miR-21 RNA (unknown origin) assessed as melting temperature by UV spectroscopic analysis (reference value: 56 degC). In kind it is nucleic-acid assay.
In data set [7] the test system is microRNA 21. As to the kind of experiment: Inhibition of miR-21 RNA promoter (unknown origin) in HeLa cells expressing pGL4-miR21p assessed as decrease in miR-21 RNA promoter activity at 10 uM preincubated for 48 hrs followed by pGL4-miR21p transfection after 24 hrs by Bright-glo luciferase assay relative to DMSO. It counts as cell-based.
Another data set deals with HEK293. As to the kind of experiment: Antiproliferative activity against human HEK293 cells cell viability after 72 hrs by XTT assay. In kind it is cell-based. To be noted: hek293, 72 h. In a few lines: (§2)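 Cells treated with a serial dilution of compound for 72 h; viability read by XTT assay.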
For orientation: Formazan colour is commonly taken as a measure of viable cells.

Data set [8] has as its system HeLa. As to the kind of experiment: Antiproliferative activity against human HeLa cells cell viability after 72 hrs by XTT assay. It counts as functional, cell-based. The essentials:
as §2

Data set [9] concerns HeLa. In words: Induction of apoptosis in human HeLa cells assessed as increase in caspase 3/7 activity at 10 uM after 24 hrs by caspase3/7 activity assay. In kind it is functional. The essentials:
(§3)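 HeLa cells treated for 24 h, then caspase-3/7 activity assay.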

The subject of data set [10] is HeLa. In words: Anticlonogenic activity against human HeLa cells assessed as reduction in colony formation after 2 weeks by crystal violet staining based microscopic method. The conditions noted are these: 336 h. In kind it is functional, cell-based. In a few lines: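 HeLa cells suspended in low-melt agarose and exposed to a dilution series of compound for two weeks at 37 °C, then imaged.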

The test system of data set [11] is microRNA 21. As to the kind of experiment: Inhibition of pri-miR-21 RNA in human HeLa cells assessed as decrease in pri-miR-21 RNA level at 10 uM after 48 hrs by RT-qPCR method relative to control. It counts as cell-based. In a few lines: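 HeLa cells treated at 10 µM for 48 h; primary miR-21 levels measured by RT-qPCR.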
Data set [12] deals with HeLa. In words: Induction of apoptosis in human HeLa cells assessed as increase in caspase 3/7 activity at 50 uM after 24 hrs by caspase3/7 activity assay relative to control. In kind it is functional. The essentials:
as §3

Data set [13] concerns microRNA 21. In words: Inhibition of miR-21 RNA in human HeLa cells assessed as reduction in matured miR-21 RNA at 10 uM after 48 hrs by RT-qPCR analysis relative to control.
In data set [14] the test system is microRNA 21. As to the kind of experiment: Inhibition of miR-21 RNA in human A549 cells assessed as reduction in matured miR-21 RNA at 10 uM after 48 hrs by RT-qPCR analysis relative to control. For orientation: Quantitative PCR measures a nucleic acid by following its amplification.
The test system of data set [15] is microRNA 21. As to the kind of experiment: Inhibition of miR-21 RNA in human SKOV3 cells assessed as reduction in matured miR-21 RNA at 10 uM after 48 hrs by RT-qPCR analysis relative to control.
In data set [16] the test system is microRNA 122. In words: Inhibition of miR-122 RNA (unknown origin) in HuH7 cells harboring luciferase gene assessed as increase in luminescence at 10 uM after 48 hrs by dual luciferase assay relative to control. In kind it is cell-based. In a few lines:
as §1

The target in data set [17] is Luciferin 4-monooxygenase (Photinus pyralis) (UniProt P08659). As to the kind of experiment: Inhibition of recombinant firefly luciferase activity assessed as reduction in luminescence at 10 uM by Bright-glo luciferase assay.

Molecules are shown by their SMILES. The source made the active and inactive calls. No cut-off for these calls is given here. Some results are limits rather than exact numbers.

Sequence of Luciferin 4-monooxygenase (Photinus pyralis) (P08659 whole entry): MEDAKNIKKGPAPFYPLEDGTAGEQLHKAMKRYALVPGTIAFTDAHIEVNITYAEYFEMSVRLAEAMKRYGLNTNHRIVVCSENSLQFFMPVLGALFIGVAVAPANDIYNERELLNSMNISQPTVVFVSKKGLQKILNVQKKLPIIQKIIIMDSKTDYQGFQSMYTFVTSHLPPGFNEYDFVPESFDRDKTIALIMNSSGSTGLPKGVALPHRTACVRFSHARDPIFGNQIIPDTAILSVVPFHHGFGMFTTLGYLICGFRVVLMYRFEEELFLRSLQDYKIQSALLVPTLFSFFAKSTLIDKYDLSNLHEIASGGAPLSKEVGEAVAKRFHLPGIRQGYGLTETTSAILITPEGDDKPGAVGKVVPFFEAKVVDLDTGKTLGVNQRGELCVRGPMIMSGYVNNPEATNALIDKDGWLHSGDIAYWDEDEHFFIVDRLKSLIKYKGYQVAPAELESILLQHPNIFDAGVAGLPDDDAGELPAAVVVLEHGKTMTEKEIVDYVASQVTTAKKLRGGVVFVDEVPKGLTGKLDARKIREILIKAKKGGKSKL

With `COc1ccc(OCC(=O)Nc2nc3ccc(-c4nc5cc(Cl)ccc5o4)cc3s2)cc1`, in the data set on microRNA 21 [1], the fold change (FC) turned out to be 0.03. In the case of `COc1ccc(NCC(=O)Nc2ccc(-c3nc4cc(Cl)ccc4o3)cc2)cc1`, the fold change (FC) in the data set on microRNA 21 [1] was 0.14. Same read-out and setting: the value for `COc1ccc(OCC(=O)Nc2ccc(-c3nc4ccccc4s3)cc2)cc1` was 1.56; that for `O=C(COc1ccccc1)Nc1ccc(-c2nc3cc(Cl)ccc3[nH]2)cc1` was 0.41; that for `O=C(COc1ccccc1)Nc1ccc(-c2nc3ccc(Cl)cc3o2)cc1` was 2.65. Consider `COc1ccc(OCC(=O)Nc2ccc(-c3nc4ncccc4o3)cc2)cc1`, for which the fold change (FC) with microRNA 21 [1] was 2.25. Broadly, the EC50 is the concentration at which the effect is half-maximal. As usually defined, the inhibition is the share of the control response that was lost under treatment. In the case of `COc1ccc(OCC(=O)Nc2ccc(-c3nc4cc(-c5ccccc5)ccc4o3)cc2)cc1`, the fold change (FC) in the data set on microRNA 21 [1] was 7.87; in the data set on HeLa [3], 1.5 - 1.8. This molecule also came in with an EC50 at microRNA 21 [2] of 3.5 µM. The inhibition result is “Dose-dependent effect” with microRNA 21 [2] and 27% in data set [4]. In general, IC50 refers to the concentration that gives 50% inhibition. Lower therefore signals greater potency. For `COc1ccc(OCC(=O)Nc2ccc(-c3nc4cc(Cl)ccc4o3)cc2)cc1`, the fold change (FC) in the data set on microRNA 21 [1] was 4.87; in the data set on microRNA 122 [5], 0.2; in the data set on HeLa [12], 2. For the same molecule, the EC50 at microRNA 21 [2] came to 6.7 µM; in the data set with HeLa [10], 7.3 µM. Moreover, the inhibition result with microRNA 21 [2] was “Dose-dependent effect”; with microRNA 21 [7], 78%; in the data set on microRNA 21 [11], 79%; in the data set on microRNA 21 [13], 57%; in the data set with microRNA 21 [14], 33%; with microRNA 21 [15], 31%. In the data set with HeLa [3], the outcome was inactive. Besides, the Tm with microRNA 21 [6] turned out to be 56.2 °C. Further, the Activity entry was “Non-Toxic” in the data set on HEK293 and 50% in the data set on HeLa [9]. The molecule further had an IC50 with HeLa [8] of more than 50 µM. Also, in data set [4], the inhibition result is “inactive”. On to `COc1ccc(OCC(=O)Nc2cccc(-c3nc4ccccc4o3)c2)cc1`, for which the fold change (FC) with microRNA 21 [1] came to 4.73. In the case of `O=C(COc1ccccc1)Nc1cccc(-c2nc3ccccc3o2)c1`, the fold change (FC) in the data set with microRNA 21 [1] was 1.75.

With `O=C(COc1ccc(F)cc1)Nc1ccc(-c2nc3cc(Cl)ccc3o2)cc1`, the fold change (FC) in the data set with microRNA 21 [1] was 2.86.

Regarding `O=C(COc1ccc(-c2ccccc2)cc1)Nc1ccc(-c2nc3cc(Cl)ccc3o2)cc1`, the fold change (FC) in the data set on microRNA 21 [1] was determined as 2.64.

On to `N#Cc1ccc(OCC(=O)Nc2ccc(-c3nc4cc(Cl)ccc4o3)cc2)cc1`, for which the fold change (FC) in the data set on microRNA 21 [1] was 2.08. On the same count and under the same terms, to `COc1ccc(SCC(=O)Nc2ccc(-c3nc4cc(Cl)ccc4o3)cc2)cc1` belongs 2.64. As to `COc1cccc(OCC(=O)Nc2ccc(-c3nc4cc(Cl)ccc4o3)cc2)c1`, the fold change (FC) in the data set on microRNA 21 [1] was 5.37; with HeLa [3], 1.5 - 1.8. Also, the EC50 at microRNA 21 [2] was 4.7 µM. For the same molecule, the results for the inhibition result (in the data set on microRNA 21 [2]; in data set [4]) were “Dose-dependent effect” and 44%, respectively. As for `O=S(=O)(c1ccc2c(c1)CCCN2)N1CCC[C@H]2CCCC[C@@H]21`, the fold change (FC) in the data set on microRNA 122 [16] is more than 3.5. In the case of `COc1ccc(OCC(=O)Nc2ccc(-c3nc4cc(F)ccc4o3)cc2)cc1`, in the data set on microRNA 21 [1], the fold change (FC) was 2.14.

With `COc1ccc(OCC(=O)Nc2ccc(-c3nc4cc(Cl)ccc4[nH]3)cc2)cc1`, in the data set with microRNA 21 [1], the fold change (FC) came out at 1.6. Still for that read-out and setting: the value for `C#CCN(C(=O)COc1ccc(OC)cc1)c1ccc(-c2nc3cc(Cl)ccc3o2)cc1` was 1.61; that for `COc1ccc(OCC(=O)Nc2ccc(-c3nc4ccccc4o3)cc2)cc1` was 0.27.

`O=C(COc1ccccc1)Nc1ccc2cc(-c3nc4cc(Cl)ccc4o3)ccc2c1`: the fold change (FC) in the data set on microRNA 21 [1] was found to be 1.3. Consider `O=C(COc1ccccc1)Nc1ccc(-c2nc3cc(F)ccc3o2)cc1`, for which, in the data set on microRNA 21 [1], the fold change (FC) came out at 1.58. The same measure, in the same setting: to `COc1ccc(OC(=O)Nc2ccc(-c3nc4cc(Cl)ccc4o3)cc2)cc1` belongs 3.48.

In the case of `O=C(O)c1cccc(-c2noc(-c3ccccc3F)n2)c1` [ATALUREN], the “fold change (FC)” value with HeLa [3] is 1.5 - 1.8. Further, in [17], the inhibition came to 94%.

Consider `O=C(COc1ccc([N+](=O)[O-])cc1)Nc1ccc(-c2nc3cc(Cl)ccc3o2)cc1`, for which the fold change (FC) with microRNA 21 [1] was found to be 3.58. The same measure, in the same setting: the value for `O=C(Nc1ccc(-c2nc3cc(Cl)ccc3o2)cc1)Oc1ccccc1` was 3.86. Turning to `O=C(COc1ccccc1)Nc1ccc(-c2nc3ccccc3o2)cc1`, the fold change (FC) in the data set with microRNA 21 [1] was found to be 1.47.

For the molecule `Cc1cc(OCC(=O)Nc2ccc(-c3nc4cc(Cl)ccc4o3)cc2)ccc1C(C)C`, the fold change (FC) with microRNA 21 [1] came out at 2.23. The same measure, in the same setting: the value for `O=C(COc1ccccc1)Nc1ccc(-c2nc3cc(Cl)ccc3o2)cc1` was 2.87.

Take `O=C(COc1ccccc1I)Nc1ccc(-c2nc3ccccc3o2)cc1`: the fold change (FC) in the data set on microRNA 21 [1] worked out at 1.53.

On to `COc1ccc(OCC(=O)N(C)c2ccc(-c3nc4cc(Cl)ccc4o3)cc2)cc1`, for which the fold change (FC) in the data set with microRNA 21 [1] is 0.88. As for `O=C(COc1ccccc1)Nc1ccc(-c2nc3ccccc3s2)cc1`, the fold change (FC) in the data set on microRNA 21 [1] was found to be 1.68. For `O=C(COc1ccccc1I)Nc1ccc(-c2nc3ccccc3s2)cc1`, in the data set on microRNA 21 [1], the fold change (FC) came to 1.55. On the same count and under the same terms, the value for `COc1ccc(OCC(=O)Nc2cccc(-c3nc4cc(Cl)ccc4o3)c2)cc1` was 3.19.

Consider `COc1ccc(OCC(=O)Nc2ccc(-c3nc4cc(Br)ccc4o3)cc2)cc1`, for which the fold change (FC) was 6.19 in the data set on microRNA 21 [1] and 1.5 - 1.8 in the data set with HeLa [3]. Besides, on microRNA 21 [2], the EC50 came out at 6.4 µM. The inhibition entry in the data set with microRNA 21 [2] was “Dose-dependent effect”; in [4], 38%. Consider `COc1ccc(OCC(=O)Nc2ccc(-c3nc4ccc(Cl)cc4o3)cc2)cc1`, for which the fold change (FC) in the data set with microRNA 21 [1] stood at 3.32. Take `O=C(COc1ccccc1)Nc1cccc(-c2nc3cc(Cl)ccc3o2)c1`: in the data set with microRNA 21 [1], the fold change (FC) came out at 2.14.

(Values after ChEMBL document CHEMBL4385631, “Small molecule inhibition of microRNA-21 expression reduces cell viability and microtumor formation” (Bioorg Med Chem, 2019).)
